From ChEMBL document CHEMBL1641579, “Synthesis and biological evaluation of 7-substituted-1-(3-bromophenylamino)isoquinoline-4-carbonitriles as inhibitors of myosin light chain kinase and epidermal growth factor receptor” (Bioorg Med Chem, 2011)
The source made the active and inactive calls. The calls are words filed in the database; no cut-off is given here.

How the values were obtained:
NCI-H358 = assay: Growth inhibition of human NCI-H358 cells assessed as ATP level after 96 hrs by CellTiter-Glo assay; assay type: functional; conditions: NCI-H358, 96 h
[1] = Growth inhibition of human HCC2429 cells assessed as ATP level after 96 hrs by CellTiter-Glo assay; assay type: functional; conditions: HCC2429, 96 h
Summary of the method: (§1)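 NSCLC lines maintained as in earlier work and authenticated by mutational analysis and SNP arrays. Cells were plated in 384-well format and allowed 24 h before compound addition as 10 threefold serial dilutions (DMSO stocks). After 96 h, viability was read as cellular ATP by CellTiter-Glo. GI50 was fitted with an R package.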

Calu-6 = assay: Growth inhibition of human Calu6 cells assessed as ATP level after 96 hrs by CellTiter-Glo assay; assay type: functional; conditions: Calu-6, 96 h; summary of the method: as §1
NCI-H1355 = assay: Growth inhibition of human NCI-H1355 cells assessed as ATP level after 96 hrs by CellTiter-Glo assay; assay type: functional; conditions: NCI-H1355, 96 h; summary of the method: as §1
NCI-H1755 = assay: Growth inhibition of human NCI-H1755 cells assessed as ATP level after 96 hrs by CellTiter-Glo assay; assay type: functional; conditions: NCI-H1755, 96 h; summary of the method: as §1
NCI-H1993 = assay: Growth inhibition of human NCI-H1993 cells assessed as ATP level after 96 hrs by CellTiter-Glo assay; assay type: functional; conditions: NCI-H1993, 96 h
NCI-H1563 = assay: Growth inhibition of human NCI-H1563 cells assessed as ATP level after 96 hrs by CellTiter-Glo assay; assay type: functional; conditions: NCI-H1563, 96 h; summary of the method: as §1
[2] = Growth inhibition of human HCC515 cells assessed as ATP level after 96 hrs by CellTiter-Glo assay; assay type: functional; conditions: HCC515, 96 h; summary of the method: as §1
[3] = Growth inhibition of human NCI-H1915 cells assessed as ATP level after 96 hrs by CellTiter-Glo assay; assay type: functional; conditions: NCI-H1915, 96 h
Summary of the method: (§2)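 Human NSCLC cells, maintained as described previously and authenticated by mutational analysis and SNP arrays, were plated and incubated 24 h. Compounds were dissolved in DMSO and added as 10 threefold serial dilutions. Viability was read after 96 h as cellular ATP content by luminescence, and half-maximal inhibitory concentrations were fitted to give GI50.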

[4] = Growth inhibition of human NCI-H2887 cells assessed as ATP level after 96 hrs by CellTiter-Glo assay; assay type: functional; conditions: NCI-H2887, 96 h
[5] = Growth inhibition of human HCC44 cells assessed as ATP level after 96 hrs by CellTiter-Glo assay; assay type: functional; conditions: HCC44, 96 h; summary of the method: as §1
[6] = Growth inhibition of human HCC1171 cells assessed as ATP level after 96 hrs by CellTiter-Glo assay; assay type: functional; conditions: HCC1171, 96 h; summary of the method: as §1
PC-9 = assay: Growth inhibition of human PC9 cells assessed as ATP level after 96 hrs by CellTiter-Glo assay; assay type: functional; conditions: PC-9, 96 h
HOP-62 = assay: Growth inhibition of human HOP62 cells assessed as ATP level after 96 hrs by CellTiter-Glo assay; assay type: functional; conditions: HOP-62, 96 h; summary of the method: as §1
[7] = Growth inhibition of human NCI-H322 cells assessed as ATP level after 96 hrs by CellTiter-Glo assay; assay type: functional; conditions: NCI-H322, 96 h
NCI-H596 = assay: Growth inhibition of human NCI-H596 cells assessed as ATP level after 96 hrs by CellTiter-Glo assay; assay type: functional; conditions: NCI-H596, 96 h
[8] = Growth inhibition of human HCC2279 cells assessed as ATP level after 96 hrs by CellTiter-Glo assay; assay type: functional; summary of the method: as §1
[9] = Growth inhibition of human NCI-H1781 cells assessed as ATP level after 96 hrs by CellTiter-Glo assay; assay type: functional; conditions: NCI-H1781, 96 h; summary of the method: as §1
[10] = tested on: Epidermal growth factor receptor (Homo sapiens), P00533 [T790M]; assay: Inhibition of EGFR T790M mutant activation expressed in human drug-resistant H1975 cells; assay type: cell-based
NCI-H647 = assay: Growth inhibition of human NCI-H647 cells assessed as ATP level after 96 hrs by CellTiter-Glo assay; assay type: functional; conditions: NCI-H647, 96 h
[11] = Growth inhibition of human LouNH91 cells assessed as ATP level after 96 hrs by CellTiter-Glo assay; assay type: functional; conditions: LOU-NH91, 96 h; summary of the method: as §1
[12] = Growth inhibition of human NCI-H1944 cells assessed as ATP level after 96 hrs by CellTiter-Glo assay; assay type: functional; conditions: NCI-H1944, 96 h; summary of the method: as §2
NCI-H1734 = assay: Growth inhibition of human NCI-H1734 cells assessed as ATP level after 96 hrs by CellTiter-Glo assay; assay type: functional; conditions: NCI-H1734, 96 h; summary of the method: as §1
[13] = Growth inhibition of human COLO699 cells assessed as ATP level after 96 hrs by CellTiter-Glo assay; assay type: functional; conditions: COLO 699, 96 h; summary of the method: as §1
[14] = Growth inhibition of human HCC366 cells assessed as ATP level after 96 hrs by CellTiter-Glo assay; assay type: functional; conditions: HCC366, 96 h; summary of the method: as §1
NCI-H1648 = assay: Growth inhibition of human NCI-H1648 cells assessed as ATP level after 96 hrs by CellTiter-Glo assay; assay type: functional; conditions: NCI-H1648, 96 h; summary of the method: as §1
[15] = Growth inhibition of human NCI-H2077 cells assessed as ATP level after 96 hrs by CellTiter-Glo assay; assay type: functional; conditions: NCI-H2077, 96 h
NCI-H2030 = assay: Growth inhibition of human NCI-H2030 cells assessed as ATP level after 96 hrs by CellTiter-Glo assay; assay type: functional; conditions: NCI-H2030, 96 h
[16] = Growth inhibition of human NCI-H1568 cells assessed as ATP level after 96 hrs by CellTiter-Glo assay; assay type: functional; conditions: NCI-H1568, 96 h; summary of the method: as §1
[17] = Growth inhibition of human NCI-H2172 cells assessed as ATP level after 96 hrs by CellTiter-Glo assay; assay type: functional; conditions: NCI-H2172, 96 h
NCI-H322M = assay: Growth inhibition of human NCI-H322M cells assessed as ATP level after 96 hrs by CellTiter-Glo assay; assay type: functional
NCI-H520 = assay: Growth inhibition of human NCI-H520 cells assessed as ATP level after 96 hrs by CellTiter-Glo assay; assay type: functional; conditions: NCI-H520, 96 h
NCI-H2052 = assay: Growth inhibition of human NCI-H2052 cells assessed as ATP level after 96 hrs by CellTiter-Glo assay; assay type: functional; conditions: NCI-H2052, 96 h
NCI-H157 = assay: Growth inhibition of human NCI-H157 cells assessed as ATP level after 96 hrs by CellTiter-Glo assay; assay type: functional; conditions: NCI-H157, 96 h; summary of the method: as §1
[18] = Growth inhibition of human HCC78 cells assessed as ATP level after 96 hrs by CellTiter-Glo assay; assay type: functional; conditions: HCC78, 96 h; summary of the method: as §1
NCI-H2009 = assay: Growth inhibition of human NCI-H2009 cells assessed as ATP level after 96 hrs by CellTiter-Glo assay; assay type: functional; conditions: NCI-H2009, 96 h
NCI-H1770 = assay: Growth inhibition of human NCI-H1770 cells assessed as ATP level after 96 hrs by CellTiter-Glo assay; assay type: functional; conditions: NCI-H1770, 96 h; summary of the method: as §1

Chain of Epidermal growth factor receptor (Homo sapiens), P00533 [T790M] (P00533 whole entry T790M): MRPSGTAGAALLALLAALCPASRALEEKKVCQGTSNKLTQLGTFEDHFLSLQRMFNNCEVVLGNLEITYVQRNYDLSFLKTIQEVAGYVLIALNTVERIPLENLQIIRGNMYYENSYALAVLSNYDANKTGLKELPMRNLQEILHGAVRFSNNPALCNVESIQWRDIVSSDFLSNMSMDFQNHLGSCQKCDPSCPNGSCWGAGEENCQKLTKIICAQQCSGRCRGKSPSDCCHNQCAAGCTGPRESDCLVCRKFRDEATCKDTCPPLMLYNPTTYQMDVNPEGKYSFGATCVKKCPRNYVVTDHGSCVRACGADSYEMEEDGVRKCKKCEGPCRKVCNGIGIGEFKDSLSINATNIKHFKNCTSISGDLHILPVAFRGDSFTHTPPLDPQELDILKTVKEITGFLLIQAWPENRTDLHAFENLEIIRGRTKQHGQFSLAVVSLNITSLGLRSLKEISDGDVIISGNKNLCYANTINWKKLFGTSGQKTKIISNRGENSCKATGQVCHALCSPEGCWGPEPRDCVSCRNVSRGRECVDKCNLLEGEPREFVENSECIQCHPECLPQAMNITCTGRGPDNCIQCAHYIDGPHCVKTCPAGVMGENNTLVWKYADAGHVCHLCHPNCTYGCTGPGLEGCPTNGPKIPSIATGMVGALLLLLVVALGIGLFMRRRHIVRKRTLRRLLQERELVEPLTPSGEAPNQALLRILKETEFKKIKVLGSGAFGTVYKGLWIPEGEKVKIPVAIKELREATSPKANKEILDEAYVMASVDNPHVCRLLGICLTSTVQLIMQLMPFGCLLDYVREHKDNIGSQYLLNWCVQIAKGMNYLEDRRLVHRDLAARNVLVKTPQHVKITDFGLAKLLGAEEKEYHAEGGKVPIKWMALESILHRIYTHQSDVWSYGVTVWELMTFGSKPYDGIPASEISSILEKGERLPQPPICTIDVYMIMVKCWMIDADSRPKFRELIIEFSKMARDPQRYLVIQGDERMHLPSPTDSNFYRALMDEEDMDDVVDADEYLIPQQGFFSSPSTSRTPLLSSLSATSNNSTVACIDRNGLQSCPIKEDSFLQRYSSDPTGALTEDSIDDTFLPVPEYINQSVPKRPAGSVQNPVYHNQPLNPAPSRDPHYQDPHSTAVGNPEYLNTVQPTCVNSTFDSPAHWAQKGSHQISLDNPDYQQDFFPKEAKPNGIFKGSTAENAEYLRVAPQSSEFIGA

GI50 (NCI-H358): 14.5 µM | GI50 (Calu-6): 16.4 µM | GI50 (NCI-H1355): 22.9 µM | GI50 (NCI-H1755): 9.89 µM | GI50 (NCI-H1993): 12.9 µM | GI50 (NCI-H1563): 30.9 µM | GI50 (PC-9): 4.68 µM | GI50 (NCI-H596): 19.5 µM | inhibition [10]: Active | GI50 (NCI-H647): 26.3 µM | GI50 (NCI-H1734): 24.3 µM | GI50 (NCI-H1648): 21.1 µM | GI50 (NCI-H2030): 34.3 µM | GI50 (NCI-H322M): 21.4 µM | GI50 (NCI-H520): 16 µM | GI50 (NCI-H2052): 21.6 µM | GI50 (NCI-H157): 12 µM | GI50 (NCI-H2009): 26.3 µM | GI50 (NCI-H1770): 9.02 µM
Compound: CN(C)C/C=C/C(=O)Nc1ccc2c(C#N)cnc(Nc3cccc(Br)c3)c2c1
GI50 [1]: 19.5 µM | GI50 [2]: 20.4 µM | GI50 [3]: 18.2 µM | GI50 [4]: 15.5 µM | GI50 [5]: 23.7 µM | GI50 [6]: 17.4 µM | GI50 (HOP-62): 26.9 µM | GI50 [7]: 24.8 µM | GI50 [8]: 10.6 µM | GI50 [9]: 10.1 µM | GI50 [11]: 15.7 µM | GI50 [12]: 33.9 µM | GI50 [13]: 15.3 µM | GI50 [14]: 16.6 µM | GI50 [15]: 13.2 µM | GI50 [16]: 30.9 µM | GI50 [17]: 17.4 µM | GI50 [18]: 19.7 µM
